Most compounds without a hit are left out; they make up all but 4.9% or so of the library.
APP 5'UTR act – activates APP 5'UTR luciferase reporter; hit rate 1% among 190,000; activation, % at 2 µM; AID 1276; SH-SY5Y APP 5'UTR luciferase reporter, luminescence; zero percent = DMSO vehicle wells;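 active means activation above a set limit, based on mean plus 3 SD of controls, cut at about 140% in these data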
STAT1 act – increases IFN-gamma driven STAT1 reporter signal; NIH 3T3 STAT1-luciferase reporter, luminescence; 100% = IFN-gamma alone, no compound; activation (% of control), % at 5.5 µM; hit rate 2.6% among 200,000;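 active means activation above the screen-wide mean activation plus 3 SD, cut at about 130% in these data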;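 further: raw ratio to IFN-gamma control signal so 100% means no change and 0% no light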
STAT3 inh-1 – inhibitors of IL-6 induced STAT3 signaling | U3A cells, IL-6 STAT3-luciferase reporter, luminescence; host cell line lacks STAT1 | inhibition, % at 5.5 µM | hit rate 0.89% among 190,000 | AID 862;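 active means inhibition above the mean inhibition across all screened compounds plus 3 SD, cut at about 44% in these data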;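 further: 0% = DMSO only wells and 100% = 100 µM nifuroxazide control wells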
STAT3 act – increases IL-6 driven STAT3 reporter signal; U3A cells, IL-6 STAT3-luciferase reporter, luminescence; 100% = signal with IL-6 EC80 alone; activation (% of control), % at 5.6 µM; hit rate 0.91% among 190,000; AID 871;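 active means activation above the screen-wide mean of compound activation plus 3 SD, cut at about 130% in these data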;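 further: 0% = background luminescence of wells with medium and substrate only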
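Detection: reporter luminescence signal / Assay system: STAT1-lacking human U3A cells, STAT3 luciferase reporter / Incubation: compound pre-incubation 1 h before IL-6, then 6 h stimulation at 37 °C / Control set: IL-6-only high control / Read-out: % activation relative to IL-6 control / Probe or stimulus: Interleukin-6, 33 ng/mL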
NF-kB expr up – NF-kB expression increase, human neuronal cells. NF-kB reporter expression; stronger effect = higher value. fold change at 12.5 µM. hit rate 1.6% among 190,000. AID 1239; in the data active means fold change above about 3.3
STAT1 inh – inhibitors of IFN-gamma induced STAT1 signaling | NIH 3T3 STAT1-luciferase reporter, luminescence | inhibition, % at 5.5 µM | hit rate 0.35% among 200,000 | AID 920;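 active means inhibition above a set limit, the mean inhibition across all tested compounds plus 3 SD, cut at about 34% in these data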;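 further: 0% = IFN-gamma with DMSO and 100% = IFN-gamma with 300 µM nifuroxazide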
STAT3 inh-2 – confirmation of STAT3 signaling inhibitors; shares compounds with STAT3 inh-1; U3A cells, IL-6 STAT3 luciferase reporter, luminescence; cell line lacks STAT1; inhibition, % at 5.7 µM; hit rate 45% among 1,200; AID 1265;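 active means inhibition above the hit cutoff computed for the primary STAT3 screen, cut at about 44% in these data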;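 further: 0% = IL-6 plus DMSO and 100% = IL-6 plus nifuroxazide control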
NFkB inh STAT3ct – inhibits NF-kappaB, counter-screen to STAT3 inhibitors; shares compounds with STAT3 inh-1; HEK293T NF-kB luciferase reporter, TNF-alpha induced; inhibition, % at 5.7 µM; hit rate 36% among 1,200; AID 1308;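 active means inhibition above the mean of solvent-only control wells plus 3 SD, cutoff set per campaign, cut at about 13% in these data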;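 further: 0% = TNF-alpha with DMSO and 100% = TNF-alpha with MG high control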
STAT1 inh 2 – STAT1 inhibition in STAT3 inhibitor counter-screen; NIH 3T3 STAT1-luciferase reporter, IFN-gamma induced, luminescence; inhibition, % at 5.7 µM; hit rate 27% among 1,200; shares compounds with STAT3 inh-1;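 active means inhibition above the mean plus 3 SD of solvent-only control wells, limit set per screening run, cut at about 16% in these data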;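 further: 0% = DMSO with IFN-gamma and 100% = nifuroxazide control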
The depositor's hits bear a star; . = no result shown.

SMILES	APP 5'UTR act	STAT1 act	STAT3 inh-1	STAT3 act	NF-kB expr up	STAT1 inh	STAT3 inh-2	NFkB inh STAT3ct	STAT1 inh 2
O=C(Nc1ccccc1Br)C1CCN(C(=O)Cc2ccccc2)CC1	-8.2	100.2	6.9	92.6	1.05	-0.2	.	.	.
CCC(=O)Nc1cc2nn(-c3ccc(OC)cc3)nc2cc1C	161.6*	133.4*	43.7*	67.3	2.23	-35.0	40.2	-2.5	-51.4
CCOc1ccc(C(=O)NCCc2ccccc2)cc1	123.1	95.8	54.9*	53.2	3.64*	4.5	31.0	7.6	-48.6
O=Nc1c2cc(-c3ccccc3)[nH]nc-2c2ccccc12	100.9	105.4	98.5*	23.4	4.75*	-6.0	48.2*	30.0*	-16.7
COc1cccc(C(CC(=O)Nc2cccc3ccccc23)NC(=O)c2ccccc2)c1 (stereo not drawn)	15.1	101.8	-10.3	113.9	1.13	-1.9	.	.	.
OCCCn1c(-c2ccccc2)csc1=Nc1ccccc1	6.5	95.6	1.8	103.0	1.05	3.1	.	.	.
Cc1nc2nc(-c3ccc(Cl)cc3)cn2nc1C	85.5	94.4	66.0*	47.0	3.31*	6.0	39.8	-13.4	-83.8
CCOc1ccc(-c2nnc(-c3cccs3)o2)cc1	132.6	72.0	78.6*	39.3	4.23*	31.1	33.7	-2.9	-88.0
Cc1cc(N2CCCC2)ccc1/C=C1/C(=O)N(C)C(=S)N1C	-25.4	106.4	-13.4	114.6	2.23	-9.0	.	.	.
COc1ccc(CC(=O)Nc2ccc(C(=O)Nc3ccccc3C(=O)O)cc2)cc1OC	0.1	100.9	-6.0	102.8	1.01	-1.0	.	.	.
COc1ccccc1-c1nnc(SCC(=O)N2CCC(C)CC2)o1	33.4	100.7	-18.3	116.7	1.08	-0.8	.	.	.
COc1cc(SC)ccc1C(=O)Nc1nccs1	190.4*	70.0	58.1*	52.1	1.04	30.8	31.0	-4.2	-85.0
Cn1c(=O)n(C)c2cc(NS(=O)(=O)c3ccc4c(c3)CCCC4)ccc21	-1.5	83.7	52.6*	59.5	0.88	17.7	41.1	8.5	20.2*
O=C(Nc1ccc(-c2nc3cccnc3s2)cc1)C1CCCO1 (stereo not drawn)	76.2	78.7	84.3*	27.4	2.7	23.4	66.0*	16.2*	-13.8
CCOC(=O)c1c(C2CC2)csc1NC(=O)COC(=O)CCS(=O)(=O)c1ccc(C)cc1	-6.2	93.2	-5.3	105.5	1.12	6.8	.	.	.
N=c1c2c(n(Cc3ccccc3)c3c1CCC3)CCC2	10.4	76.7	48.9*	62.5	0.63	26.2	35.4	1.9	23.7*
COc1ccc(CSC2=CS(=O)(=O)c3ccccc3N2)cc1	19.3	105.0	9.7	100.6	0.93	-7.4	.	.	.
O=C(Nc1ccc(Br)cc1)c1ccc(CSC2=NCCS2)cc1	53.7	120.8	55.6*	60.8	1.29	-23.1	34.9	-10.8	-30.7
CCOC(=O)N1CCC(N2C(=O)c3ccccc3C2Nc2c(C)cccc2C)CC1 (stereo not drawn)	16.9	99.2	8.1	97.3	0.86	0.8	.	.	.
COc1ccc(CN(C)C(C)C(=O)Nc2ccc(S(=O)(=O)N3CCCC3)cc2)c(OC)c1OC (stereo not drawn)	13.6	74.5	44.7*	64.1	0.78	26.4	31.5	3.4	17.8*
Cc1ccc([N+](=O)[O-])cc1NC(=O)c1cccs1	-8.2	96.9	27.3	80.2	1.15	2.9	.	.	.
Cc1cccc(N2CCN(C3=NC(=O)C(Cc4ccccc4)S3)CC2)c1 (stereo not drawn)	5.1	100.0	-3.7	108.3	1.15	0.0	.	.	.
Cc1cccc(-c2cc3c(N=O)c4ccccc4c-3n[nH]2)c1	142.4*	105.6	50.4*	61.6	3.75*	-6.1	-5.7	-19.0	-26.3
COc1ccc(/C=N/Nc2nc3ccccc3s2)cc1O	136.1*	121.4	59.8*	51.4	4.62*	-22.8	8.8	-17.0	-18.3
COC(=O)c1ccc(-c2nc3cc(Cl)c(N)cc3s2)cc1	141.7*	145.7*	86.8*	24.9	1.56	-48.1	68.8*	31.3*	-3.5
SMILES	APP 5'UTR act	STAT1 act	STAT3 inh-1	STAT3 act	NF-kB expr up	STAT1 inh	STAT3 inh-2	NFkB inh STAT3ct	STAT1 inh 2
NC(=O)[C@@H]1CCCN1Cc1nc(Cc2ccccc2Cl)no1	-4.8	103.1	5.0	99.5	1.08	-5.1	.	.	.
CCOC(=O)N1CCN(c2cc(NCCC(=O)O)c3c4c(onc24)-c2ccccc2C3=O)CC1	6.7	103.9	1.6	104.1	0.59	-5.3	.	.	.
COc1ccccc1OC(C)C(=O)Nc1nc(-c2ccc(S(=O)(=O)N3CCOCC3)cc2)cs1 (stereo not drawn)	-10.4	95.1	-6.4	107.5	0.87	5.5	.	.	.
COc1cccc(C(c2c(NC(=O)c3ccccc3)sc(C)c2C)N2CCN(C)CC2)c1 (stereo not drawn)	-4.5	109.7	-10.2	104.1	0.76	-10.7	.	.	.
CCOc1ncccc1C(=O)N1CCCSC1=Nc1ccc(C(C)=O)cc1	4.1	100.9	-4.4	105.7	1.09	-1.7	.	.	.
c1ccc2sc(-c3ccc4c(c3)OCO4)nc2c1	168.5*	96.0	70.3*	41.3	6.33*	4.4	25.2	7.1	-68.0
O=C(Nc1ccc2c(c1)OCCO2)Nc1ccc2c(c1)OCO2	173.8*	71.8	54.2*	57.5	6.63*	30.2	4.4	-17.4	-95.4
CNC(=S)N/N=C/c1ccc(C(C)C)cc1	63.7	129.4*	18.2	91.3	.	-39.0	.	.	.
Cc1ccc(OCCN2CCN(C(=O)CCC(=O)Nc3nnc(C(C)C)s3)CC2)cc1	-16.1	92.0	49.5*	62.0	1.7	8.9	41.8	7.3	3.4
CC(C)c1nnc(NC(=O)c2ccc3c(c2)OCO3)s1	147.9*	79.4	78.9*	32.4	4.77*	21.8	48.5*	4.2	-55.5
CC(C)CN1C(=O)c2ccc(C(=O)Nc3ccncc3)cc2C1=O	-10.8	87.1	48.9*	62.7	0.88	14.3	56.6*	6.4	7.9
CCN(CC)c1ccc(/C=C(\C#N)c2ccccn2)cc1	160.1*	91.8	74.2*	39.8	1.93	10.9	45.1*	29.3*	-43.0
COc1cccc(CN2CCNC(=O)C2CC(=O)NCCn2ccc3ccccc32)c1OC (stereo not drawn)	-9.9	97.2	-0.8	107.0	0.91	1.0	.	.	.
COc1ccc(CCN2C(=O)C3C4C=CC(C3C2=O)C2C(=O)N(CCc3ccc(OC)c(OC)c3)C(=O)C42)cc1OC (stereo not drawn)	-29.3	89.3	67.6*	44.0	0.86	13.7	65.7*	29.1*	12.5
O=C(/C=C/Nc1ccc(F)cc1Br)c1ccccc1	148.8*	84.0	86.3*	27.3	1.61	18.0	76.1*	62.4*	33.0*
Cc1ccc2[nH]c3c(NCc4ccco4)ncnc3c2c1	74.1	82.7	59.6*	53.6	1.39	19.0	45.2*	-3.8	10.6
COC(=O)c1[nH]c2ccc(C)cc2c1NC(=O)Oc1ccccc1	35.2	110.5	-5.3	111.5	1.88	-11.4	.	.	.
O=C(NCCc1ccccc1)c1ccc2nccnc2c1	74.8	80.6	54.5*	55.9	1.07	19.8	16.5	-8.9	-67.5

Screening results deposited in PubChem BioAssay by several laboratories.
